MC4R ag barr = agonists of human melanocortin 4 receptor (MC4R) beta-arrestin. U2OS MC4R beta-arrestin complementation, luminescence; percent of melanotan II response, DMSO zero. activation, % at 8.9 µM. hit rate 0.98% among 360,000;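 active = activation above a per-plate cutoff, the mean activation of sample wells on that plate plus 3 SD, cut at about 8% in these data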
Target sequence (P32245 whole entry, looked up): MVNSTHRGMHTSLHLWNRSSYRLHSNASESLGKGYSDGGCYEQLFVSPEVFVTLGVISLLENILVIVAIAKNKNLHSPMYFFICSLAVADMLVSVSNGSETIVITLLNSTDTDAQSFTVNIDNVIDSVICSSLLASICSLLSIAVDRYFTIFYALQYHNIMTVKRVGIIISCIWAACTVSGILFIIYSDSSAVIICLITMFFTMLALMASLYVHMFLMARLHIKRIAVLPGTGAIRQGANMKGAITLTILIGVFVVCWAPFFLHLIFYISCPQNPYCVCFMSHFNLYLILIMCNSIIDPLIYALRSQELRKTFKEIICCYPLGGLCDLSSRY
aDG glyco act = increases alpha dystroglycan glycosylation; AID 624168; activation, % at 10 µM; hit rate 0.22% among 360,000; Pro5-aDG cells, alpha-DG glycosylation AlphaScreen (IIH6); 0% Pro5, 100% B10-LARGE cell signal;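 active = activation of at least 8% versus controls, or a plate z-score of at least 8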;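 note: Pro5 are CHO cells carrying HIG-tagged alpha-DG that lacks glycosylation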
NTR1 agonist = activates human neurotensin receptor 1; activation, % at 20 µM; hit rate 0.17% among 330,000; NTR1-U2OS beta-arrestin-GFP spot imaging, agonist mode; P30989;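 active = activation at or above 40% of the spot to cytoplasm intensity ratio, with at least 20 cells analyzed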;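 note: 0% = DMSO without peptide and 100% = 100 nM NTR1 peptide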
TbMetRS inhib = Trypanosoma brucei MetRS inhibition. purified T. brucei MetRS, ATP depletion, Kinase-Glo luminescence. inhibition, % at 11.9 µM. hit rate 0.4% among 360,000. AID 624268;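 active = inhibition above a per-plate cutoff of the control wells' mean inhibition plus 3 SD, cut at about 5.5% in these data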;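 note: 0% = DMSO wells median and 100% = median of wells with control inhibitor compound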
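Test system: purified T. brucei MetRS enzyme. Also added: ATP, methionine and E. coli bulk tRNA substrates. Compound: 11.9 µM single point. Schedule: 15 min enzyme-compound preincubation, 2 h reaction, 10 min detection, 25 °C. Signal: luciferase luminescence of residual ATP, Kinase-Glo. Evaluation: percent inhibition versus plate control medians. Controls: DMSO wells, low control.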
MC4R antagonist = antagonists of human melanocortin 4 receptor (MC4R); AID 540295; hit rate 0.48% among 360,000; inhibition, % at 6.5 µM; P32245; MC4R-expressing cells, MTII-stimulated cAMP, LANCE TR-FRET;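 active = inhibition above its plate's cutoff, the mean of tested wells on that plate plus 3 SD, cut at about 29% in these data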;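 note: 0% = Melanotan II alone and 100% = Melanotan II plus saturating MCL0020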
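System: U2OS-MC4R stable cell line; Technique: Eu-cAMP/anti-cAMP TR-FRET, emission 671 nm; Repeats: single well per compound; Also added: Melanotan II; Dosing: one concentration, 6.5 µM nominal; Schedule: 30-min compound, 1-h challenge, 1-h detection, room temperature.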
TAG inh = triacylglycerol accumulation inhibition | H9c2 cells, Nile Red lipid (TAG) fluorescence; cells loaded with 200 µM oleic acid | inhibition, % at 12.5 µM | hit rate 0.66% among 230,000 | AID 651582;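 active = pattern-corrected inhibition of lipid staining of at least 50% with the nuclear-stain viability signal not falling by more than 50%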;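 note: 0% = DMSO wells and 100% = triacsin C control wells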
aDG conf = confirmation of alpha dystroglycan glycosylation activators | Pro5-aDG cells, alpha-DG glycosylation, IIH6 AlphaLISA; scaled to LARGE-overexpressing B10 cells as 100% | hit rate 17% among 600 | activation, % at 10 µM (by protocol) | shares compounds with aDG glyco act | AID 651671;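 active = activation of at least 7% in one or more replicates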;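 note: cells exposed to compound for two days before detection; 0% = DMSO-treated Pro5 cells and 100% = DMSO-treated B10-LARGE cells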
An asterisk follows results filed as active; / = no result shown. Most compounds without a hit are left out; they make up all but 2.4% or so of the library.

SMILES | MC4R ag barr | aDG glyco act | NTR1 agonist | TbMetRS inhib | MC4R antagonist | TAG inh | aDG conf
O=C(Nc1ccncc1)c1ccc(-c2ccccc2)cc1 | -2.3 | 9.1* | 5.8 | -0.6 | 7.6 | -33.7 | 2.4
COC(=O)[C@@]1(Cc2ccc(F)cc2)[C@H]2c3cc(C(=O)N(C)C)n(CCCNc4ncc(C(F)(F)F)cc4Cl)c3C[C@H]2CN1C(=O)c1ccccc1 | / | 0.5 | / | -0.8 | / | / | /
Cc1ccc(N(CC(=O)Nc2cc(C)cc(C)c2)S(=O)(=O)c2c(C)noc2C)cc1 | -0.7 | 7.6* | 4.0 | -0.1 | 10.6 | / | 0.6
CC(=O)Nc1ccc(C(=O)Nc2nc(-c3ccccn3)cs2)cc1 | -1.3 | -0.1 | 0.3 | -0.9 | -1.7 | 4.9 | /
O=C(COc1ccc(-c2ccccc2)cc1)NNC(=O)Nc1ccccc1 | 2.7 | 16.8* | -1.1 | -0.4 | 0.3 | -1.7 | 0.8
O=C1OCCC1Sc1nnnn1-c1ccccc1 (configuration not stated) | -1.0 | 0.1 | -3.0 | -2.5 | 15.2 | -4.3 | /
Cc1cnc(C)c(Nc2nc(C(N)c3ccccc3)cs2)n1 (configuration not stated) | -1.1 | 0.2 | / | 0.1 | -1.8 | 3.2 | /
O=C(COc1ccc(-c2ccccc2)cc1)Nc1cccnc1 | -0.4 | 4.6* | -1.3 | -0.4 | 11.8 | -44.8 | -0.8
Cc1cccc(C)c1-n1nnnc1C1(C)CCC(=O)N1CC(F)(F)F (configuration not stated) | / | 1.7 | / | -0.9 | / | / | /
CC(=O)N1c2ccccc2S(=O)(=O)c2c1ccc1ccccc21 | -2.1 | 12.7* | / | -0.2 | -1.0 | -1.2 | -0.1
c1ccc(OCCNc2ccn3nc(-c4cccs4)cc3n2)cc1 | 5.7 | 0.0 | / | -0.3 | 8.1 | -8.9 | /
COc1ccc2c(Cl)c(-c3nnc(SCC(=O)c4ccccc4)n3C)sc2c1 | 0.8 | 4.3* | 6.8 | 0.4 | 10.0 | -130.1 | 0.7
CCN(CC)c1ccc(NC(=O)COc2ccc(N(C)S(=O)(=O)c3cccs3)cc2)cc1 | -0.7 | -0.4 | 2.8 | 2.9 | 5.3 | 5.0 | /
CCOC(=O)CSc1ccc2nnc(-c3cccs3)n2n1 | -1.0 | 9.1* | 0.4 | -0.2 | -18.4 | -3.7 | 0.4
CCn1cc(C(=O)N2CCCC(C(=O)c3ccc4ccccc4c3)C2)cn1 (configuration not stated) | 3.7 | 5.5* | 0.7 | -0.8 | 3.0 | -13.6 | -0.8
C=CCn1c(=O)c2ccc(C(=O)NCc3ccccc3)cc2n(Cc2ccc(Cl)cc2)c1=O | 0.5 | 0.0 | 8.1 | -0.6 | 15.5 | / | /
CC(C)NC(=O)Cn1cc(C(=O)C2CC2)c2ccccc21 | -1.1 | 11.3* | -1.8 | -0.5 | -3.0 | / | -0.1
C[C@H](CO)N1C[C@H](C)[C@@H](CN(C)C(=O)Nc2ccc3c(c2)OCO3)Oc2ccc(NS(=O)(=O)c3cn(C)cn3)cc2C1=O | 0.1 | 6.4* | -1.4 | 0.4 | 1.2 | -5.9 | 1.6
CC1(C(=O)Nc2ccc3c(c2)OCCO3)CSCC(=O)N1C1CC1 (configuration not stated) | / | 8.6* | / | -0.3 | / | / | 0.7
CCCC(=O)N(Cc1cc(=O)[nH]c2ccccc12)c1ccccc1 | -1.4 | 5.6* | -1.1 | -0.4 | -1.8 | / | 1.3
Cc1ccc(/C=N/Nc2ccnc3cc(Cl)ccc23)c(C)c1 | 4.3 | -0.9 | 7.2 | -0.4 | 8.3 | / | /
O=c1[nH]c(=S)[nH]c2c1C(c1ccc(F)cc1)OC(CCOCc1ccccc1)C2 (configuration not stated) | / | 0.0 | / | -0.3 | / | / | /
Clc1ccc(-c2cc(C3CCNCC3)[nH]n2)cc1 | -1.4 | 6.9* | 0.0 | 0.9 | 1.2 | 11.9 | 1.3
CC1(C(=O)NS(=O)(=O)c2ccc3ccccc3c2)CCN1C(=O)Cc1ccc(-c2ccccc2)cc1 (configuration not stated) | -0.3 | 0.1 | / | -0.1 | 16.8 | 7.7 | /
CCCCN1C(=O)C(CC(=O)NCc2cccc3ccccc23)CC(C(=O)N2CCCCCC2)=C1C (configuration not stated) | / | -0.1 | / | -1.3 | / | / | /
Fc1ccc(NC(=S)NC2CCN(Cc3ccccc3)CC2)cc1 | -0.4 | 1.3 | 0.6 | 0.5 | 10.8 | -13.1 | /
Cc1cccc(Cl)c1NC(=O)NCCCN1CCCCC1C (configuration not stated) | / | -0.1 | / | -0.9 | / | / | /
